Source: ChEMBL document CHEMBL5058577, “EUbOPEN Chemogenomics Library 2 (Multiplex)” (2022)

Tested on: U2OS
Assay: Multiplex assay against U2OS
Assay type: toxicity, cell-based
Conditions: human
How it was run: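 Values for tubulin, mitochondrial-mass and membrane-permeability phenotypes are per cents of cells with healthy nuclei. These cells were identified by CellPathfinder machine-learning gating of live cells that had been stained at seeding with Hoechst33342, BioTracker Green Microtubule Cytoskeleton Dye, MitoTracker Red and Annexin V Alexa Fluor 680 and imaged on a CQ1 microscope at 37°C and 5% CO2 after compound addition. The gating first set Hoechst high-intensity objects apart from normal cells, then split normal cells into healthy, pyknosed or fragmented nuclei, and pyknosed cells into mitotic or apoptotic.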

[1] = 12 h, 1 µM, compound concentration 1 uM, replicate 1
[2] = 12 h, 1 µM, compound concentration 1 uM, replicate 2
[3] = 12 h, 10 µM, compound concentration 10 uM, replicate 1
[4] = 12 h, 10 µM, compound concentration 10 uM, replicate 2
[5] = 24 h, 1 µM, compound concentration 1 uM, replicate 1
[6] = 24 h, 1 µM, compound concentration 1 uM, replicate 2
[7] = 24 h, 10 µM, compound concentration 10 uM, replicate 1
[8] = 24 h, 10 µM, compound concentration 10 uM, replicate 2
[9] = 48 h, 1 µM, compound concentration 1 uM, replicate 1
[10] = 48 h, 1 µM, compound concentration 1 uM, replicate 2
[11] = 48 h, 10 µM, compound concentration 10 uM, replicate 1
[12] = 48 h, 10 µM, compound concentration 10 uM, replicate 2

Compound: Nc1nc(-c2ccco2)c2cnn(Cc3ccccc3F)c2n1
- Population Apoptotic (%) [1]: 82%
- Population Fragmented Nuclei (%) [1]: 23%
- Population Healthy Nuclei (%) [1]: 68%
- Population Hoechst High Intensity Objects (%) [1]: 1%
- Population Membrane Permeable-Phenotype (%) [1]: 4%
- Population Mitochondria Different-Phenotype (%) [1]: 2%
- Population Mitotic Cells (%) [1]: 17%
- Population Normal (%) [1]: 98%
- Population Pyknosed Nuclei (%) [1]: 8%
- Population Tubulin-Different-Phenotype (%) [1]: 3%
- Total Cell Count [1]: 280
- Population Apoptotic (%) [2]: 92%
- Population Healthy Nuclei (%) [2]: 64%
- Population Hoechst High Intensity Objects (%) [2]: 0%
- Population Membrane Permeable-Phenotype (%) [2]: 12%
- Population Mitochondria Different-Phenotype (%) [2]: 5%
- Population Mitotic Cells (%) [2]: 7%
- Population Normal (%) [2]: 99%
- Population Pyknosed Nuclei (%) [2]: 12%
- Population Tubulin-Different-Phenotype (%) [2]: 8%
- Total Cell Count [2]: 109
- Population Apoptotic (%) [3]: 87%
- Population Fragmented Nuclei (%) [3]: 41%
- Population Healthy Nuclei (%) [3]: 45%
- Population Hoechst High Intensity Objects (%) [3]: 5%
- Population Membrane Permeable-Phenotype (%) [3]: 10%
- Population Mitochondria Different-Phenotype (%) [3]: 4%
- Population Mitotic Cells (%) [3]: 12%
- Population Normal (%) [3]: 94%
- Population Pyknosed Nuclei (%) [3]: 12%
- Population Tubulin-Different-Phenotype (%) [3]: 7%
- Total Cell Count [3]: 197
- Population Apoptotic (%) [4]: 77%
- Population Fragmented Nuclei (%) [4]: 20%
- Population Healthy Nuclei (%) [4]: 72%
- Population Hoechst High Intensity Objects (%) [4]: 0%
- Population Membrane Permeable-Phenotype (%) [4]: 5%
- Population Mitochondria Different-Phenotype (%) [4]: 5%
- Population Mitotic Cells (%) [4]: 22%
- Population Normal (%) [4]: 99%
- Population Pyknosed Nuclei (%) [4]: 7%
- Population Tubulin-Different-Phenotype (%) [4]: 1%
- Total Cell Count [4]: 125
- Population Apoptotic (%) [5]: 96%
- Population Fragmented Nuclei (%) [5]: 19%
- Population Healthy Nuclei (%) [5]: 70%
- Population Hoechst High Intensity Objects (%) [5]: 1%
- Population Membrane Permeable-Phenotype (%) [5]: 4%
- Population Mitochondria Different-Phenotype (%) [5]: 1%
- Population Mitotic Cells (%) [5]: 3%
- Population Normal (%) [5]: 98%
- Population Pyknosed Nuclei (%) [5]: 9%
- Population Tubulin-Different-Phenotype (%) [5]: 2%
- Total Cell Count [5]: 332
- Population Apoptotic (%) [6]: 84%
- Population Fragmented Nuclei (%) [6]: 18%
- Population Healthy Nuclei (%) [6]: 71%
- Population Hoechst High Intensity Objects (%) [6]: 4%
- Population Membrane Permeable-Phenotype (%) [6]: 10%
- Population Mitochondria Different-Phenotype (%) [6]: 3%
- Population Mitotic Cells (%) [6]: 15%
- Population Normal (%) [6]: 95%
- Population Pyknosed Nuclei (%) [6]: 10%
- Population Tubulin-Different-Phenotype (%) [6]: 8%
- Total Cell Count [6]: 127
- Population Apoptotic (%) [7]: 82%
- Population Fragmented Nuclei (%) [7]: 38%
- Population Healthy Nuclei (%) [7]: 53%
- Population Hoechst High Intensity Objects (%) [7]: 5%
- Population Membrane Permeable-Phenotype (%) [7]: 7%
- Population Mitochondria Different-Phenotype (%) [7]: 3%
- Population Mitotic Cells (%) [7]: 17%
- Population Normal (%) [7]: 94%
- Population Pyknosed Nuclei (%) [7]: 7%
- Population Tubulin-Different-Phenotype (%) [7]: 5%
- Total Cell Count [7]: 230
- Population Apoptotic (%) [8]: 90%
- Population Fragmented Nuclei (%) [8]: 19%
- Population Healthy Nuclei (%) [8]: 73%
- Population Hoechst High Intensity Objects (%) [8]: 1%
- Population Membrane Permeable-Phenotype (%) [8]: 5%
- Population Mitochondria Different-Phenotype (%) [8]: 0%
- Population Mitotic Cells (%) [8]: 9%
- Population Normal (%) [8]: 98%
- Population Tubulin-Different-Phenotype (%) [8]: 4%
- Total Cell Count [8]: 157
- Population Apoptotic (%) [9]: 94%
- Population Fragmented Nuclei (%) [9]: 17%
- Population Healthy Nuclei (%) [9]: 74%
- Population Hoechst High Intensity Objects (%) [9]: 1%
- Population Membrane Permeable-Phenotype (%) [9]: 2%
- Population Mitochondria Different-Phenotype (%) [9]: 2%
- Population Mitotic Cells (%) [9]: 5%
- Population Normal (%) [9]: 98%
- Population Pyknosed Nuclei (%) [9]: 7%
- Population Tubulin-Different-Phenotype (%) [9]: 2%
- Total Cell Count [9]: 462
- Population Apoptotic (%) [10]: 95%
- Population Fragmented Nuclei (%) [10]: 16%
- Population Healthy Nuclei (%) [10]: 67%
- Population Hoechst High Intensity Objects (%) [10]: 6%
- Population Membrane Permeable-Phenotype (%) [10]: 5%
- Population Mitochondria Different-Phenotype (%) [10]: 5%
- Population Mitotic Cells (%) [10]: 4%
- Population Normal (%) [10]: 93%
- Population Pyknosed Nuclei (%) [10]: 15%
- Population Tubulin-Different-Phenotype (%) [10]: 1%
- Total Cell Count [10]: 141
- Population Apoptotic (%) [11]: 95%
- Population Fragmented Nuclei (%) [11]: 37%
- Population Healthy Nuclei (%) [11]: 51%
- Population Hoechst High Intensity Objects (%) [11]: 11%
- Population Membrane Permeable-Phenotype (%) [11]: 17%
- Population Mitochondria Different-Phenotype (%) [11]: 6%
- Population Mitotic Cells (%) [11]: 4%
- Population Normal (%) [11]: 88%
- Population Pyknosed Nuclei (%) [11]: 10%
- Population Tubulin-Different-Phenotype (%) [11]: 11%
- Total Cell Count [11]: 252
- Population Apoptotic (%) [12]: 86%
- Population Fragmented Nuclei (%) [12]: 23%
- Population Healthy Nuclei (%) [12]: 69%
- Population Hoechst High Intensity Objects (%) [12]: 2%
- Population Membrane Permeable-Phenotype (%) [12]: 12%
- Population Mitotic Cells (%) [12]: 13%
- Population Normal (%) [12]: 97%
- Population Pyknosed Nuclei (%) [12]: 7%
- Population Tubulin-Different-Phenotype (%) [12]: 6%
- Total Cell Count [12]: 196
